In ChEMBL document CHEMBL1136710, “Phenylbutyrates as potent, orally bioavailable vitronectin receptor (integrin alphavbeta3) antagonists” (Bioorg Med Chem Lett, 2003):

Experiments:
[1] = biological target: Integrin alpha-V/beta-5 (Homo sapiens, UniProt P06756+P18084); experiment: Binding affinity for alphaV-beta5 vitronectin receptor; type: protein-complex assay
In short: (§1)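 Competitive radioligand binding to isolated human integrin, αvβ3 or αvβ5, with 3H-SK&F-107260 as the displaced ligand; Ki values are means of two to three separate experiments.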

[2] = Oral bioavailability in rat; type: ADME, organism-based; conditions: in vivo
In short: (§2)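 Rats (three per compound) dosed iv and po; plasma concentration–time data analysed non-compartmentally for half-life and clearance; oral bioavailability calculated from dose-normalized iv and po AUC (area under plasma concentration–time curve).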

[3] = biological target: T1, Integrin alpha-V/beta-3 (Homo sapiens, UniProt P05106+P06756); experiment: Binding affinity for alphav/beta 3 vitronectin receptor in HEK cells; type: cell-based, HEK293
In short: (§3)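 Cell-based αvβ3 assay: HEK 293 cells transfected with human αvβ3; inhibition of adhesion to purified human vitronectin measured; IC50 values are means of two experiments, each in triplicate, run with an internal standard.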

[4] = biological target: T1, Integrin alpha-V/beta-3; experiment: Binding affinity for alphaV-beta3 vitronectin receptor; type: protein-complex assay; in short: as §1
[5] = Half life period in rat; type: ADME, organism-based; conditions: in vivo; in short: as §2
[6] = Plasma clearance in rat; type: ADME, organism-based; conditions: read-out: Clp; in short: as §2
[7] = biological target: Integrin alpha-IIb/beta-3 (Homo sapiens, UniProt P05106+P08514); experiment: Binding affinity for alphaIIb-beta3 vitronectin receptor; type: protein-complex assay
[8] = biological target: T1, Integrin alpha-V/beta-3; experiment: Inhibition of HEK 293 cell adhesion to vitronectin by human alphaV-beta3 integrin; type: cell-based, HEK293; in short: as §3
[9] = organism: Homo sapiens; experiment: Compound was tested for the inhibition of human vascular smooth muscle cell migration; type: functional

Integrin alpha-V/beta-5, sequence (P06756 31-889 limits assumed): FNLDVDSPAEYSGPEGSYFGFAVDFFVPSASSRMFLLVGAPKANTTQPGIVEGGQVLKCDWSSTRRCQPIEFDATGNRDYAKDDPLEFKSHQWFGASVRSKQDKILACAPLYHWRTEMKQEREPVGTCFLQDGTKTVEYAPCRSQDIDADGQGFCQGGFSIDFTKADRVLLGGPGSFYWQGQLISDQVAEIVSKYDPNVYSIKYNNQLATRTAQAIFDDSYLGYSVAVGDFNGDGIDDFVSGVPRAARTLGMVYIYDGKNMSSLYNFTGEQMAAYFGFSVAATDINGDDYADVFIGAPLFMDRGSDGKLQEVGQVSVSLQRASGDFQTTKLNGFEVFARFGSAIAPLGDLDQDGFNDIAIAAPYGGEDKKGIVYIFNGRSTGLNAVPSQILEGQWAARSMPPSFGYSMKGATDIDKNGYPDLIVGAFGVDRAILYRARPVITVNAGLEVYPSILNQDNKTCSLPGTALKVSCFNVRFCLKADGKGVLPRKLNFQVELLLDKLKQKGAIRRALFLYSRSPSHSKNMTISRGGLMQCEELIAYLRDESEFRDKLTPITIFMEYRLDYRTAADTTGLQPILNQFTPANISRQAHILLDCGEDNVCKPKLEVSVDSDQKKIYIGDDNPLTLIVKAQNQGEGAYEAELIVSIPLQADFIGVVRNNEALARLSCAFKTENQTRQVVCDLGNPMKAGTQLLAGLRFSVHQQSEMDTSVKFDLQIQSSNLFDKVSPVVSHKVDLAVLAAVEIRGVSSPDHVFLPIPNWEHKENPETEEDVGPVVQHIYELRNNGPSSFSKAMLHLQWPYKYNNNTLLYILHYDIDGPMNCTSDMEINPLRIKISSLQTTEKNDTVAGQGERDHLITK
Integrin alpha-V/beta-5, sequence (P06756 891-1048 limits assumed): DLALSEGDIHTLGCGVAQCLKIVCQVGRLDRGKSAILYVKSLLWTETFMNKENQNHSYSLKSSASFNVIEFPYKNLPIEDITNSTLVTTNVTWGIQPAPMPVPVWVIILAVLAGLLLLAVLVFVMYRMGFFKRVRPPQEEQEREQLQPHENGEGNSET
Integrin alpha-V/beta-5, sequence (P18084 24-799 limits assumed): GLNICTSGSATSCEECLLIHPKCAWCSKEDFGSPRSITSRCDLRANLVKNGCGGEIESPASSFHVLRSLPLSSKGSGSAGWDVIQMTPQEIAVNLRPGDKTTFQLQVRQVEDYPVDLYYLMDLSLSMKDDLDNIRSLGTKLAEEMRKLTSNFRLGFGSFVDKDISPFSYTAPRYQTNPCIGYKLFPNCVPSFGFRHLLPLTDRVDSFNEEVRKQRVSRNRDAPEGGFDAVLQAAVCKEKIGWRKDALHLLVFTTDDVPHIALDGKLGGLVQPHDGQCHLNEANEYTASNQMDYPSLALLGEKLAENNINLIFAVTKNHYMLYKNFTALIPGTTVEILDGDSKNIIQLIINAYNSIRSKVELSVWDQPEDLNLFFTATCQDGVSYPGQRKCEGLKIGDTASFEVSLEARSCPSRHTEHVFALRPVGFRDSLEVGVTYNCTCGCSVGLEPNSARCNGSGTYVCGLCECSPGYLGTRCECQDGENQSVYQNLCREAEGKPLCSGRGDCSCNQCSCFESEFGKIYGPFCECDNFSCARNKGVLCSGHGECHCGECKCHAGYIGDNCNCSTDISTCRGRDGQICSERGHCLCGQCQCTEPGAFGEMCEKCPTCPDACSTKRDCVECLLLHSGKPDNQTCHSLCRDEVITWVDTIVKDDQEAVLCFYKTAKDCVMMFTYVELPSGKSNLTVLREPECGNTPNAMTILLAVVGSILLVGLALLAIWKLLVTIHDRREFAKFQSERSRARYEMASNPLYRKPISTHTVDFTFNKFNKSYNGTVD
T1 sequence (P05106 27-788 limits assumed): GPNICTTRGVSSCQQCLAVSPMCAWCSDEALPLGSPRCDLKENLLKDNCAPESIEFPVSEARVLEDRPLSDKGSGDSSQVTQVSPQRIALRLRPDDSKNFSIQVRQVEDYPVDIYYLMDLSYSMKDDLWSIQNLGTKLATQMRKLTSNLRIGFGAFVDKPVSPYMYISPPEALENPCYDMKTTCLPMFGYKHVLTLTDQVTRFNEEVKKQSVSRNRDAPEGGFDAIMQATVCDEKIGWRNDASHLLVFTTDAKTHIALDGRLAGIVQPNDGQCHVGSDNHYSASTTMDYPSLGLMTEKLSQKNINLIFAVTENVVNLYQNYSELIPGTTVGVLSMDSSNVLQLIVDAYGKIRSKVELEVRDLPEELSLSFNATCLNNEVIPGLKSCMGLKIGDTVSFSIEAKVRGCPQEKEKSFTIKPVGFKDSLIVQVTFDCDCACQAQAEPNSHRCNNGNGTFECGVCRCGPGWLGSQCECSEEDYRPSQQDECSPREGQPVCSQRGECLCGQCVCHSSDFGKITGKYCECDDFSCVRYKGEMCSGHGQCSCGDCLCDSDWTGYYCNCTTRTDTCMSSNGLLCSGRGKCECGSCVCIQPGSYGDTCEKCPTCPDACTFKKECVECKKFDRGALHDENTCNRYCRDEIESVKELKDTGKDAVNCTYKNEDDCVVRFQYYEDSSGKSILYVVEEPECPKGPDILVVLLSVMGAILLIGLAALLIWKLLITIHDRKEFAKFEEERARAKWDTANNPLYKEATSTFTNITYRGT
T1 sequence (P06756 31-889 limits assumed): as the sequence (P06756 31-889 limits assumed) above
T1 sequence (P06756 891-1048 limits assumed): as the sequence (P06756 891-1048 limits assumed) above
Integrin alpha-IIb/beta-3, sequence (P05106 27-788 limits assumed): as the sequence (P05106 27-788 limits assumed) above
Integrin alpha-IIb/beta-3, sequence (P08514 32-887 limits assumed): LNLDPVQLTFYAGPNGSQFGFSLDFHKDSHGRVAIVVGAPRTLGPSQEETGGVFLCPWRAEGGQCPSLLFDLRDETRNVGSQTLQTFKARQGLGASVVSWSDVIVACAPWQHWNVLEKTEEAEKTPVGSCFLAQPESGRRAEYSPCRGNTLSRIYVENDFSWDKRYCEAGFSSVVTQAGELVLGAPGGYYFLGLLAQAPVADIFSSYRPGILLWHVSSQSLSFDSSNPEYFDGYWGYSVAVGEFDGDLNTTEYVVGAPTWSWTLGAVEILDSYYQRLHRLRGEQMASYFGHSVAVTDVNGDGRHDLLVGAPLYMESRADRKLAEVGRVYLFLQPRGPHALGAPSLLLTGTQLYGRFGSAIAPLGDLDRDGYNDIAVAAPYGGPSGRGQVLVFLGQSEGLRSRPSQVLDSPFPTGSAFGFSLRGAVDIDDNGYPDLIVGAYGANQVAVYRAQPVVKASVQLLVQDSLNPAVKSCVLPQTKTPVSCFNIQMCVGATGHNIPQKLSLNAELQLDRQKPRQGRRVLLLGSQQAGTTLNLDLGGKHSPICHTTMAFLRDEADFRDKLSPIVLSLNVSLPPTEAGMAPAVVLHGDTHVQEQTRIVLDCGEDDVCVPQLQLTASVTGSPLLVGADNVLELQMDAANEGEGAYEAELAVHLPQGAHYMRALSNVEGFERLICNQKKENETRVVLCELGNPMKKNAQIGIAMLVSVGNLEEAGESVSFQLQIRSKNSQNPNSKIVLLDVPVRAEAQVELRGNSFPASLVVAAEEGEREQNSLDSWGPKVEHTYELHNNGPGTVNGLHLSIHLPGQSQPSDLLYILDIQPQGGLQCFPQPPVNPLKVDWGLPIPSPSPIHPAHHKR
Integrin alpha-IIb/beta-3, sequence (P08514 891-1039 limits assumed): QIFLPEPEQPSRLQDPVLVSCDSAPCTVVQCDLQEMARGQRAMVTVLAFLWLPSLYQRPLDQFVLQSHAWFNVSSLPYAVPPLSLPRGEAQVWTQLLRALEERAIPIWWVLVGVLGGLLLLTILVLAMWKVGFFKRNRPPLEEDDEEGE

## O=C(O)C[C@@H]1Cc2ccc(OCCCNc3ccccn3)cc2Cc2ccccc21
[1]
  Ki: 2.6 nM

## O=C(O)C[C@H](Cc1ccc(OCCCNc2ccccn2)cc1)c1ccccc1
[2]
  bioavailability: 100%
[3]
  IC50: 470 nM
[4]
  Ki: 12 nM
[5]
  half-life: 2.4 h
[6]
  clearance: 7.2 mL/min/kg

## O=C(O)CC(Cc1ccc(OCCCNc2ccccn2)cc1)c1ccccc1 (centres undefined)
[7]
  Ki: > 10000 nM
[4]
  Ki: 32 nM
[1]
  Ki: 6 nM
[8]
  IC50: 500 nM

## O=C(O)C[C@H](Cc1ccc(OCCc2ccc3c(n2)NCCC3)cc1)c1ccccc1
[2]
  bioavailability: 100%
[7]
  Ki: 36000 nM
[3]
  IC50: 30 nM
[4]
  Ki: 2.5 nM
[1]
  Ki: 2.5 nM
[9]
  IC50: 26 nM
[5]
  half-life: 1.58 h
[6]
  clearance: 6 mL/min/kg

## CNc1cccc(CCOc2ccc(C[C@@H](CC(=O)O)c3ccccc3)cc2)n1
[2]
  bioavailability: 100%
[3]
  IC50: 330 nM
[4]
  Ki: 7 nM
[5]
  half-life: 5.17 h
[6]
  clearance: 4.9 mL/min/kg

## O=C(O)C[C@@H](Cc1ccc(OCCCNc2ccccn2)cc1)c1ccccc1
[4]
  Ki: 170 nM
